Experimental data collected from several papers.
Each line is one published result; the experiments were not run side by side.
Target: 5'-AMP-activated protein kinase catalytic subunit alpha-1 (PRKAA1, Homo sapiens, UniProt Q13131)
Technique: competition with immobilised ligand

Cc1cnc(Nc2ccc(C(=O)N3CCC(N4CCCC4)CC3)cc2)nc1-c1cc2ccccc2s1  remaining binding (binding; 1 µM): 7.9%
C[C@H](NC(=O)c1cnc2n1[C@](C)(Cc1ccc(C#N)cc1)C(=O)N2c1cc(Cl)c(F)c(Cl)c1)C(=O)NC1(c2ccccn2)CC1  remaining binding (cell-free assay; 1 µM): 100%
c1cncc(-c2cccc(Nc3nccc(NC4CCCCC4)n3)c2)c1  remaining binding (binding; 10 µM): 15%
O=C(NC[C@@H]1[C@H]2CN(C(=O)OCc3cc(C(F)(F)F)cc(C(F)(F)F)c3)C[C@@H]12)c1ccc2[nH]nnc2c1  remaining binding (cell-free assay; 1 µM): 100%
C[C@@H](c1ccc(-n2cnc3c(N)ncnc32)cc1)N1CCc2nn(C)c(Cc3ccccc3)c2C1=O  remaining binding (binding; 0.1 µM): 95%
CS(=O)(=O)NCC[C@H](NC(=O)c1cncc2c1cnn2-c1ccc(F)cc1)c1ccnc(S(C)(=O)=O)c1  remaining binding (cell-free assay; 1 µM): 100%
O=C(c1ccc(Nc2ncc(Cl)c(-c3ccc(Cl)s3)n2)cc1)N1CCC(N2CCCC2)CC1  remaining binding (binding; 1 µM): 8.1%
Cc1cnn2ncc(-c3ccnc(N(C)C)n3)c2c1  remaining binding (binding; 1 µM): 93%
CC(=O)N1CCC(c2ccc(C(=O)NC3=NCCN3)cc2C(F)(F)F)CC1  remaining binding (cell-free assay; 1 µM): 100%
O=C(NCC1CCOCC1)c1n[nH]cc1NC(=O)c1c(F)cccc1F  remaining binding (binding; 1 µM): 93%
N[C@H]1CCN(c2nccc(-c3cnn4ncccc34)n2)C1  remaining binding (binding; 1 µM): 100%
CCN1CCN(Cc2ccc(C(=O)Nc3ccc(C)c(Oc4ccc5c(c4)CC(=O)N5)c3)cc2C(F)(F)F)CC1  remaining binding (binding; 1 µM): 100%
COc1ncc2cc3ccccc3nc2c1C#N  remaining binding (cell-free assay; 5 µM): 100%
CN(C)c1ncc(F)c(-c2cnn3ncccc23)n1  remaining binding (binding; 1 µM): 48%
COc1cnc(Nc2cccc(S(N)(=O)=O)c2)nc1N1CCN(c2ccccc2)CC1  remaining binding (binding; 1 µM): 100%
CN(CCCC(F)(F)F)c1nccc(-c2cnn3ncccc23)n1  remaining binding (binding; 1 µM): 100%
O=S(=O)(NC1CCC(c2cc(F)ccc2F)(S(=O)(=O)c2ccc(Cl)cc2)CC1)C(F)(F)F (stereo not drawn)  remaining binding (cell-free assay; 1 µM): 100%
C[C@H]1CCN(c2nccc(-c3cnn4ncccc34)n2)C1  remaining binding (binding; 1 µM): 93%
CC(C)CC(=O)N1CCc2nc(-c3ccc(Br)cc3)nc(N(C)Cc3ccccc3)c2C1  remaining binding (cell-free assay; 0.1 µM): 100%
O=C(NCCCN1CCOCC1)c1ccc(Nc2nccc(-c3cc4ccccc4s3)n2)cc1  remaining binding (binding; 1 µM): 42%
CN(C)c1nccc(-c2cnn3ncccc23)n1  remaining binding (binding; 1 µM): 100%
